Laboratory results published in ChEMBL document CHEMBL2321824, “5-((1-Aroyl-1H-indol-3-yl)methylene)-2-thioxodihydropyrimidine-4,6(1H,5H)-diones as potential anticancer agents with anti-inflammatory properties” (2013).

Legend:
Type in all cases: functional
UO-31 = assay: Cytotoxicity against human UO31 cells; details: for CC50: read-out: LC50 (the source's name)
Procedure, shortened: (§1)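 Tested in the NCI 60 human tumor cell line panel (leukemia, NSCLC, colon, CNS, melanoma, ovarian, renal, prostate and breast lines) at five doses. A single-dose pre-screen at 10 μM selected which compounds went on. Effect was plotted against log10 drug concentration for each line. GI50 is the molar concentration giving 50% growth inhibition; LC50 is the concentration killing 50% of cells.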

HOP-92 = assay: Cytotoxicity against human HOP92 cells; details: for CC50: read-out: LC50 (the source's name); procedure, shortened: as §1
MOLT-4 = assay: Cytotoxicity against human MOLT4 cells; details: for CC50: read-out: LC50 (the source's name); procedure, shortened: as §1
NCI/ADR-RES = assay: Cytotoxicity against human NCI/ADR-RES cells; details: for CC50: read-out: LC50 (the source's name); procedure, shortened: as §1
OVCAR-3 = assay: Cytotoxicity against human OVCAR3 cells; details: for CC50: read-out: LC50 (the source's name); procedure, shortened: as §1
M14 = assay: Cytotoxicity against human M14 cells; procedure, shortened: as §1
MDA-MB-435 = assay: Cytotoxicity against human MDA-MB-435 cells; details: for CC50: read-out: LC50 (the source's name)
Procedure, shortened: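 Tested in the NCI 60 human tumor cell line panel (leukemia, NSCLC, colon, CNS, melanoma, ovarian, renal, prostate and breast lines) at five doses. A single-dose pre-screen at 10 μM selected which compounds went on. Effect was plotted against log10 drug concentration for each line.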

LOX IMVI = assay: Cytotoxicity against human LOXIMVI cells; details: for CC50: read-out: LC50 (the source's name); procedure, shortened: as §1
SF-539 = assay: Cytotoxicity against human SF539 cells; details: for CC50: read-out: LC50 (the source's name); procedure, shortened: as §1
SF-268 = assay: Cytotoxicity against human SF268 cells; procedure, shortened: as §1
HCT-15 = assay: Cytotoxicity against human HCT15 cells; details: for CC50: read-out: LC50 (the source's name); procedure, shortened: as §1
HCT-116 = assay: Cytotoxicity against human HCT116 cells; details: for CC50: read-out: LC50 (the source's name); procedure, shortened: as §1
SR = assay: Cytotoxicity against human SR cells; procedure, shortened: as §1
K562 = assay: Cytotoxicity against human K562 cells; procedure, shortened: as §1
CCRF-CEM = assay: Cytotoxicity against human CCRF-CEM cells; details: for CC50: read-out: LC50 (the source's name); procedure, shortened: as §1
HL-60(TB) = assay: Cytotoxicity against human HL-60(TB) cells; procedure, shortened: as §1
DU-145 = assay: Cytotoxicity against human DU145 cells; details: for CC50: read-out: LC50 (the source's name); procedure, shortened: as §1
SK-MEL-5 = assay: Cytotoxicity against human SK-MEL-5 cells; procedure, shortened: as §1
UACC-62 = assay: Cytotoxicity against human UACC62 cells; details: for CC50: read-out: LC50 (the source's name); procedure, shortened: as §1
U-251 = assay: Cytotoxicity against human U251 cells; details: for CC50: read-out: LC50 (the source's name); procedure, shortened: as §1
KM12 = assay: Cytotoxicity against human KM12 cells; details: for CC50: read-out: LC50 (the source's name); procedure, shortened: as §1
HOP-62 = assay: Cytotoxicity against human HOP62 cells; details: for CC50: read-out: LC50 (the source's name); procedure, shortened: as §1

Row | Structure (SMILES) | GI50 (NCI/ADR-RES) | CC50 (NCI/ADR-RES) | GI50 (OVCAR-3) | CC50 (OVCAR-3) | GI50 (M14) | LC50 (M14) | CC50 (MDA-MB-435) | GI50 (LOX IMVI) | CC50 (LOX IMVI) | GI50 (SF-539) | CC50 (SF-539) | GI50 (SF-268) | GI50 (HCT-15) | CC50 (HCT-15) | GI50 (HCT-116) | GI50 (SR) | GI50 (K562) | GI50 (CCRF-CEM) | CC50 (CCRF-CEM) | GI50 (HL-60(TB)) | also measured
1 | O=C1NC(=S)NC(=O)C1=Cc1cn(C(=O)c2cccc3ccccc23)c2ccccc12 | 2.59 µM | > 100 µM | 2.46 µM | > 100 µM | 3.22 µM | 9.23 µM | 46.2 µM | 3.59 µM | > 100 µM | 3.58 µM | 55.6 µM | 3.68 µM | 3.6 µM | 58.6 µM | 2.9 µM | 2.74 µM | 3.71 µM | 3.35 µM | > 100 µM | 3.36 µM | GI50 (UO-31): 3.93 µM; CC50 (UO-31): > 100 µM; GI50 (HOP-92): 1.3 µM; CC50 (HOP-92): 44.8 µM; GI50 (MOLT-4): 3.49 µM; CC50 (MOLT-4): 79 µM; GI50 (MDA-MB-435): 1.91 µM; LC50 (SF-268): 50.7 µM; CC50 (HCT-116): > 100 µM; LC50 (SR): 44.8 µM; LC50 (K562): > 100 µM; LC50 (HL-60(TB)): > 100 µM
2 | COc1ccc2c(c1)c(C=C1C(=O)NC(=S)NC1=O)cn2C(=O)c1cccc2ccccc12 | 3.14 µM | > 100 µM | 2.38 µM | 20.9 µM | 1.91 µM | > 100 µM | 12 µM | 3.8 µM | > 100 µM | 3.23 µM | > 100 µM | 2.3 µM | 3.1 µM | > 100 µM | 3.35 µM | 3.32 µM | 3.52 µM | 3.31 µM | > 100 µM | 3.47 µM | GI50 (UO-31): 3.72 µM; CC50 (UO-31): > 100 µM; GI50 (HOP-92): 1.09 µM; CC50 (HOP-92): > 100 µM; GI50 (MOLT-4): 3.95 µM; CC50 (MOLT-4): > 100 µM; GI50 (MDA-MB-435): 2.01 µM; LC50 (SF-268): > 100 µM; CC50 (HCT-116): > 100 µM; LC50 (SR): > 100 µM; LC50 (K562): > 100 µM; LC50 (HL-60(TB)): > 100 µM
3 | COc1ccc(C(=O)n2cc(C=C3C(=O)NC(=S)NC3=O)c3cc(OC)ccc32)cc1 | 2.91 µM | – | 1.26 µM | > 50 µM | 2.03 µM | – | 3.86 µM | 1.86 µM | > 50 µM | 2.56 µM | > 50 µM | 2.65 µM | 1.8 µM | > 50 µM | 1.95 µM | 1.45 µM | 2.55 µM | 2.23 µM | > 50 µM | 3.91 µM | GI50 (DU-145): 2.41 µM; CC50 (DU-145): > 50 µM; GI50 (SK-MEL-5): 2.31 µM; GI50 (UACC-62): 2.33 µM; CC50 (UACC-62): > 50 µM; GI50 (U-251): 1.93 µM; CC50 (U-251): > 50 µM; GI50 (KM12): 1.99 µM; CC50 (KM12): > 50 µM; GI50 (HOP-62): 3.12 µM; CC50 (HOP-62): > 50 µM
4 | COc1ccc2c(c1)c(C=C1C(=O)NC(=S)NC1=O)cn2C(=O)c1ccccc1Br | 3.23 µM | > 100 µM | 2.77 µM | 33.1 µM | 3.52 µM | > 100 µM | 8.43 µM | 2.92 µM | 47.9 µM | 3 µM | 57.8 µM | 3.86 µM | 3.83 µM | 89.9 µM | 3.76 µM | 2.55 µM | 3.8 µM | 4 µM | > 100 µM | 3.24 µM | GI50 (DU-145): 3.01 µM; CC50 (DU-145): 53.6 µM; GI50 (SK-MEL-5): 3.47 µM; LC50 (SK-MEL-5): > 50 µM; GI50 (UACC-62): 3.38 µM; CC50 (UACC-62): 39.6 µM; GI50 (MDA-MB-435): 1.77 µM; GI50 (U-251): 3.09 µM; CC50 (U-251): 42.1 µM; LC50 (SF-268): 52.2 µM; GI50 (KM12): 3.87 µM; CC50 (KM12): 51.9 µM; CC50 (HCT-116): > 100 µM; LC50 (SR): > 100 µM; GI50 (HOP-62): 3.59 µM; CC50 (HOP-62): 64.3 µM; LC50 (K562): > 100 µM; LC50 (HL-60(TB)): > 100 µM
